Experiment [1] has as its target Small conductance calcium-activated potassium channel protein 3 (Rattus norvegicus) (UniProt P70605). Nature of the experiment: Inhibition of KCa2.3 in Sprague-Dawley rat superior cervical ganglion neurons assessed as inhibition of afterhyperpolarization by electrophysiological assay relative to UCL1848. Summed up:
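AHP recorded from rat sympathetic ganglion neurons. The equi-effective molar ratio is the test-compound concentration giving 50% AHP inhibition divided by the UCL 1848 concentration giving 50% inhibition, both measured in the same experiment. Each compound was tested on 3–5 neurons.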
Target sequence in this assay (P70605 whole entry): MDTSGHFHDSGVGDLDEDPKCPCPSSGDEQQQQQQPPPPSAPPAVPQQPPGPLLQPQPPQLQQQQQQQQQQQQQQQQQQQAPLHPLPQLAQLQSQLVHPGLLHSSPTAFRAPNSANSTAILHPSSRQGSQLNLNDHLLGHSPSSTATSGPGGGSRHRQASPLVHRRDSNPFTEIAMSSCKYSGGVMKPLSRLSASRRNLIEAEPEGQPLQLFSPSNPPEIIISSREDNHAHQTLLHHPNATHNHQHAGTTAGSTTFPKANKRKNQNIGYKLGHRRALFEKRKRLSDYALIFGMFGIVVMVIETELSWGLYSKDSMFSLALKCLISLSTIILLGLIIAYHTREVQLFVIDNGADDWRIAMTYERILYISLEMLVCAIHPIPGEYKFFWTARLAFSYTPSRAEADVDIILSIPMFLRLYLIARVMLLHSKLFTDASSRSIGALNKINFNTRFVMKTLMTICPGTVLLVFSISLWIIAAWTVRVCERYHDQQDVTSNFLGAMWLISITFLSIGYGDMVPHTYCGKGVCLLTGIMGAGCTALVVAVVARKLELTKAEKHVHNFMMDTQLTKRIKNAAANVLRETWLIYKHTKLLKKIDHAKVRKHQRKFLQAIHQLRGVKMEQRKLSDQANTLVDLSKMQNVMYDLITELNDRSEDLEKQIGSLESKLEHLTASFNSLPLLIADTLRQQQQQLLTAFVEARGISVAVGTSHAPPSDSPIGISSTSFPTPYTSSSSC

Experiment [2] addresses Small conductance calcium-activated potassium channel protein 3 (Rattus norvegicus, UniProt P70605). Nature of the experiment: Inhibition of KCa2.3 in Sprague-Dawley rat superior cervical ganglion neurons assessed as inhibition of afterhyperpolarization by electrophysiological assay. Put shortly:
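Afterhyperpolarization (AHP) recorded from rat sympathetic ganglion neurons. The reported value is the concentration giving a 50% reduction in AHP amplitude.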

Experiment [3] concerns the target Small conductance calcium-activated potassium channel protein 3 (Rattus norvegicus) (UniProt P70605). Nature of the experiment: Inhibition of KCa2.3 in rat superior cervical ganglion neurons.
Target sequence in this assay (P70605 whole entry, looked up): as the sequence (P70605 whole entry) above

Among the data in ChEMBL document CHEMBL2390924, “Further studies on bis-charged tetraazacyclophanes as potent inhibitors of small conductance Ca(2+)-activated K+ channels” (Eur J Med Chem, 2013) are EMR and IC50 values, retold here.

Each structure is given as a SMILES string.

Small conductance calcium-activated potassium channel protein 3, sequence (P70605 whole entry): as above

Usually IC50 stands for the concentration needed to halve the response being measured. In the case of `c1ccc2c(c1)c1cc[n+]2CCOCC[n+]2ccc(c3ccccc32)NCCOCCN1`, the EMR in experiment [1] was 5.1. For the same compound, the IC50 in experiment [2] is 17 nM. As to `COc1ccc2c(c1)c1cc[n+]2Cc2cccc(c2)C[n+]2ccc(c3cc(OC)ccc32)NCc2ccc(cc2)CN1`, the EMR in experiment [1] came out at 7.4. Further, the IC50 in experiment [2] came to 15 nM. The matching figures for `FC(F)(F)c1ccc2c(c1)c1cc[n+]2CCCCC[n+]2ccc(c3cc(C(F)(F)F)ccc32)NCCCCCN1`: 1.1 and 4 nM. The matching figures for `c1ccc2c(c1)c1cc[n+]2CCCCC[n+]2ccc(c3ccccc32)NCCC2(CCN1)OCCO2`: 60 and 214 nM. The matching figures for `c1ccc2c(c1)c1cc[n+]2CCCCC[n+]2ccc(c3ccccc32)SCCCCCS1`: 25 and 124 nM. `COc1c2cccc1CNc1cc[n+](c3ccccc13)CCCCC[n+]1ccc(c3ccccc31)NC2`: the EMR in experiment [1] worked out at 38. Further, in experiment [2], the IC50 was 97 nM. In the same order, the values of `CC1CCNc2cc[n+](c3ccccc23)CCCCC[n+]2ccc(c3ccccc32)NCC1` are 2.6 and 5.9 nM.

As to `Clc1cc(Cl)c2c3cc[n+](c2c1)Cc1cccc(c1)C[n+]1ccc(c2c(Cl)cc(Cl)cc21)NCc1ccc(cc1)CN3`, the EMR in experiment [1] was found to be 10. Further, the IC50 in experiment [2] is 24 nM. Turning to `c1cc2cc(c1)CNc1cc[n+](c3ccccc13)CCCCC[n+]1ccc(c3ccccc31)NC2` [listing 1 of 3 here], the IC50 in experiment [2] came to 33 nM.

As for `c1ccc2c(c1)c1cc[n+]2CCSCC[n+]2ccc(c3ccccc32)NCCSCCN1`, in experiment [1], the EMR turned out to be 12. The IC50 in experiment [2] is 42 nM. The matching figures for `FC(F)(F)c1ccc2c3cc[n+](c2c1)CCCCC[n+]1ccc(c2ccc(C(F)(F)F)cc21)NCCCCCN3`: 1.6 and 8.1 nM. On to `c1ccc(CN2CCCCCN(Cc3ccccc3)c3cc[n+](c4ccccc34)CCCCC[n+]3ccc2c2ccccc23)cc1`, for which, in experiment [1], the EMR was 25. Also, the IC50 in experiment [2] is 123 nM. As for `c1ccc2c(c1)c1cc[n+]2Cc2ccc(cc2)C[n+]2ccc(c3ccccc32)NCCCCCN1`, the EMR in experiment [1] was determined as 1.8. The IC50 in experiment [2] was determined as 4.4 nM. The matching figures for `O=C1CCNc2cc[n+](c3ccccc23)CCCCC[n+]2ccc(c3ccccc32)NCC1`: 3.6 and 12 nM. Consider `Fc1ccc2c(c1)c1cc[n+]2Cc2cccc(c2)C[n+]2ccc(c3cc(F)ccc32)NCc2ccc(cc2)CN1`, for which the EMR in experiment [1] is 6.9. In addition, the IC50 in experiment [2] came out at 17 nM. As to `c1ccc2c(c1)c1cc[n+]2CCCCC[n+]2ccc(c3ccccc32)NCc2ccc(cc2)CN1`, in experiment [3], the IC50 is 60 nM.

`Oc1c2cc(I)cc1CNc1cc[n+](c3ccccc13)CCCCC[n+]1ccc(c3ccccc31)NC2`: the EMR in experiment [1] amounted to 136. Further, the IC50 in experiment [2] was found to be 348 nM.

On to `COc1ccc2c3cc[n+](c2c1)Cc1cccc(c1)C[n+]1ccc(c2ccc(OC)cc21)NCc1ccc(cc1)CN3`, for which, in experiment [1], the EMR worked out at 4.1. In addition, in experiment [2], the IC50 was 9.8 nM. The matching figures for `O=[N+]([O-])c1ccc2c(c1)c1cc[n+]2Cc2cccc(c2)C[n+]2ccc(c3cc([N+](=O)[O-])ccc32)NCc2ccc(cc2)CN1`: 2.6 and 5.1 nM. For the compound `Nc1ccc2c(c1)c1cc[n+]2CCCCC[n+]2ccc(c3cc(N)ccc32)NCCCCCN1`, in experiment [1], the EMR worked out at 1.04. The IC50 in experiment [2] stood at 2.3 nM. As for `C1=C\CNc2cc[n+](c3ccccc23)CCCCC[n+]2ccc(c3ccccc32)NC/1`, the EMR in experiment [1] is 6.1. The IC50 in experiment [2] was determined as 13 nM. The matching figures for `CC1CCNc2cc[n+](c3ccccc23)CCC(C)CC[n+]2ccc(c3ccccc32)NCC1` (centres undefined): 2.3 and 5.2 nM. The matching figures for `C1#CCNc2cc[n+](c3ccccc23)CCCCC[n+]2ccc(c3ccccc32)NC1`: 5.6 and 14 nM.

For the compound `OC1CCNc2cc[n+](c3ccccc23)CCCCC[n+]2ccc(c3ccccc32)NCC1`, the EMR in experiment [1] is 0.91. Also, the IC50 in experiment [2] is 3.2 nM.

Turning to `Nc1ccc2c(c1)c1cc[n+]2Cc2cccc(c2)C[n+]2ccc(c3cc(N)ccc32)NCc2ccc(cc2)CN1`, in experiment [1], the EMR came out at 1.7. In addition, the IC50 in experiment [2] was found to be 3.7 nM.

Turning to `CC1CC[n+]2ccc(c3ccccc32)NCCCCCNc2cc[n+](c3ccccc23)CC1`, in experiment [1], the EMR was determined as 1.7. In experiment [2], the IC50 was 3.8 nM. The matching figures for `COc1ccc2c3cc[n+](c2c1)CCCCC[n+]1ccc(c2ccc(OC)cc21)NCCCCCN3`: 1.1 and 3 nM.

Take `FC(F)(F)Oc1ccc2c(c1)c1cc[n+]2Cc2cccc(c2)C[n+]2ccc(c3cc(OC(F)(F)F)ccc32)NCc2ccc(cc2)CN1`: the EMR in experiment [1] stood at 5.9. Besides, the IC50 in experiment [2] was 15 nM. In the same order, the values of `Clc1ccc2c(c1)c1cc[n+]2Cc2cccc(c2)C[n+]2ccc(c3cc(Cl)ccc32)NCc2ccc(cc2)CN1` are 8 and 21 nM. Consider `Fc1ccc2c(c1)c1cc[n+]2CCCCC[n+]2ccc(c3cc(F)ccc32)NCCCCCN1`, for which, in experiment [1], the EMR was 2.1. Moreover, the IC50 in experiment [2] was determined as 4.1 nM. Regarding `FC(F)(F)c1ccc2c3cc[n+](c2c1)Cc1cccc(c1)C[n+]1ccc(c2ccc(C(F)(F)F)cc21)NCc1ccc(cc1)CN3`, in experiment [1], the EMR is 31. Moreover, in experiment [2], the IC50 amounted to 76 nM.

`c1ccc2c(c1)c1cc[n+]2CCSCC[n+]2ccc(c3ccccc32)NCCCCCN1`: the EMR in experiment [1] was determined as 1.2. Further, in experiment [2], the IC50 was found to be 4.1 nM. Take `Clc1cc(Cl)c2c3cc[n+](c2c1)CCCCC[n+]1ccc(c2c(Cl)cc(Cl)cc21)NCCCCCN3`: in experiment [1], the EMR came out at 8.6. In experiment [2], the IC50 was determined as 21 nM.

For the compound `FC(F)(F)c1ccc2c(c1)c1cc[n+]2Cc2cccc(c2)C[n+]2ccc(c3cc(C(F)(F)F)ccc32)NCc2ccc(cc2)CN1`, in experiment [1], the EMR came out at 11. In addition, the IC50 in experiment [2] was 27 nM. In the case of `c1ccc2c(c1)c1cc[n+]2CCCCC[n+]2ccc(c3ccccc32)NCCCCCN1`, the IC50 in experiment [2] came to 2.7 nM. For `O=[N+]([O-])c1ccc2c(c1)c1cc[n+]2CCCCC[n+]2ccc(c3cc([N+](=O)[O-])ccc32)NCCCCCN1`, the EMR in experiment [1] is 2.1. Moreover, the 50% inhibitory concentration (IC50) in experiment [2] stood at 4.1 nM. In the same order, the values of `Oc1ccc2c(c1)c1cc[n+]2CCCCC[n+]2ccc(c3cc(O)ccc32)NCCCCCN1` are 1.8 and 3.9 nM. In the same order, the values of `c1ccc2c(c1)c1cc[n+]2CCSCC[n+]2ccc(c3ccccc32)NCCOCCN1` are 11 and 37 nM. For `c1cc2cc(c1)C[n+]1ccc(c3ccccc31)NCc1ccc(cc1)CNc1cc[n+](c3ccccc13)C2`, the EMR in experiment [1] turned out to be 1.44. For the same compound, the IC50 in experiment [2] came out at 4.1 nM. As for `c1cc2cc(c1)CNc1cc[n+](c3ccccc13)CCCCC[n+]1ccc(c3ccccc31)NC2` [listing 2 of 3 here], the EMR in experiment [1] came to 12. Turning to `Oc1c2cccc1CNc1cc[n+](c3ccccc13)CCCCC[n+]1ccc(c3ccccc31)NC2`, in experiment [1], the EMR amounted to 153. For the same compound, the IC50 in experiment [2] came out at 394 nM. Consider `c1cc2cc(c1)C[n+]1ccc(c3ccccc31)NCC1CCC(CC1)CNc1cc[n+](c3ccccc13)C2`, for which the EMR in experiment [1] was 0.81. Besides, the IC50 in experiment [2] stood at 1.7 nM.

`c1ccc2c(c1)c1cc[n+]2CCC2(CC[n+]3ccc(c4ccccc43)NCCC3(CCN1)OCCO3)OCCO2`: the EMR in experiment [1] stood at 83. Moreover, the IC50 in experiment [2] was found to be 300 nM. The matching figures for `c1ccc2c(c1)c1cc[n+]2CCCCC[n+]2ccc(c3ccccc32)NCCSCCN1`: 5.3 and 18 nM.

Take `C1=C\C[n+]2ccc(c3ccccc32)NCCCCCNc2cc[n+](c3ccccc23)C/1`: in experiment [1], the EMR was 19. For the same compound, the concentration for half-maximal inhibition (IC50) in experiment [2] is 42 nM. With `c1ccc2c(c1)c1cc[n+]2CCOCC[n+]2ccc(c3ccccc32)NCCSCCN1`, in experiment [1], the EMR is 17. Further, in experiment [2], the IC50 came out at 58 nM. As to `FC1(F)CNc2cc[n+](c3ccccc23)CCCCC[n+]2ccc(c3ccccc32)NCC(F)(F)C1(F)F`, the EMR in experiment [1] worked out at 13.5. For the same compound, in experiment [2], the IC50 was 33 nM. For `c1cc2cc(c1)CNc1cc[n+](c3ccccc13)CCCCC[n+]1ccc(c3ccccc31)NC2` [listing 3 of 3 here], the IC50 in experiment [3] was 31 nM. `Clc1ccc2c3cc[n+](c2c1)Cc1cccc(c1)C[n+]1ccc(c2ccc(Cl)cc21)NCc1ccc(cc1)CN3`: the EMR in experiment [1] worked out at 7.3. Besides, the IC50 in experiment [2] was 19 nM. Regarding `c1ccc2c(c1)c1cc[n+]2CCCCC[n+]2ccc(c3ccccc32)NCCOCCN1`, in experiment [1], the EMR is 5. Also, in experiment [2], the IC50 was 17 nM. In the same order, the values of `Clc1ccc2c(c1)c1cc[n+]2CCCCC[n+]2ccc(c3cc(Cl)ccc32)NCCCCCN1` are 1.1 and 3 nM. `Cc1ccc2c(c1)c1cc[n+]2Cc2cccc(c2)C[n+]2ccc(c3cc(C)ccc32)NCc2ccc(cc2)CN1`: in experiment [1], the EMR turned out to be 7.6. The 50% inhibitory concentration (IC50) in experiment [2] was 19 nM.

`c1ccc2c(c1)c1cc[n+]2CCOCC[n+]2ccc(c3ccccc32)NCCCCCN1`: the EMR in experiment [1] was 1.4. In experiment [2], the IC50 worked out at 4.8 nM. With `Clc1ccc2c3cc[n+](c2c1)CCCCC[n+]1ccc(c2ccc(Cl)cc21)NCCCCCN3`, the EMR in experiment [1] is 0.53. Also, the IC50 in experiment [2] came out at 2.6 nM. `Cc1ccc2c(c1)c1cc[n+]2CCCCC[n+]2ccc(c3cc(C)ccc32)NCCCCCN1`: the EMR in experiment [1] was found to be 2. For the same compound, the IC50 in experiment [2] came out at 3.8 nM. As to `COc1ccc2c(c1)c1cc[n+]2CCCCC[n+]2ccc(c3cc(OC)ccc32)NCCCCCN1`, in experiment [1], the EMR was determined as 3.1. Also, the IC50 in experiment [2] was determined as 6.8 nM. The matching figures for `c1ccc2c(c1)c1cc[n+]2CCCCC[n+]2ccc(c3ccccc32)NCC2CCC(CC2)CN1`: 54 and 114 nM.
